Measurements taken from publication PMC4278532 (Environmental Toxicology and Chemistry / Setac, 2014).

Experiments:
[1] = target: T1, human aryl hydrocarbon receptor (AhR) (Homo sapiens, UniProt P35869); assay: Yeast bioassay; assay type: cell-based; settings: for concentration at which the bioassay response showed signs of saturation: Figure 3
Outline: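 Engineered S. cerevisiae YCM3 (W303a-derived) carries chromosomal full-length human AhR/ARNT under the galactose promoter and a 5×XRE-LacZ plasmid. Kept in glucose medium, diluted to A600 0.04 in 2% galactose medium, exposed 18 h at 30 °C (1% DMSO vehicle). ONPG assay pH 7.0, ~5 min, 37 °C, Na2CO3 stop. A405 normalized to A600, % of 1 µM β-naphthoflavone. Two-parameter fit; n = 4, ≥3 experiments.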

AhR = settings: cited from earlier work
YCM3 yeast cells = assay: Toxicity to the yeast cells; assay type: cell-based, Saccharomyces cerevisiae; settings: for concentrations toxic to the yeast cells: 18 h, precluded data collection; for toxicity to the yeast cells: compared with 2-MP, 3-MP, 4-MP, tested up to 100 µM
[2] = target: T1, human aryl hydrocarbon receptor (AhR); settings: cited from earlier work

T1 sequence (P35869 11-848): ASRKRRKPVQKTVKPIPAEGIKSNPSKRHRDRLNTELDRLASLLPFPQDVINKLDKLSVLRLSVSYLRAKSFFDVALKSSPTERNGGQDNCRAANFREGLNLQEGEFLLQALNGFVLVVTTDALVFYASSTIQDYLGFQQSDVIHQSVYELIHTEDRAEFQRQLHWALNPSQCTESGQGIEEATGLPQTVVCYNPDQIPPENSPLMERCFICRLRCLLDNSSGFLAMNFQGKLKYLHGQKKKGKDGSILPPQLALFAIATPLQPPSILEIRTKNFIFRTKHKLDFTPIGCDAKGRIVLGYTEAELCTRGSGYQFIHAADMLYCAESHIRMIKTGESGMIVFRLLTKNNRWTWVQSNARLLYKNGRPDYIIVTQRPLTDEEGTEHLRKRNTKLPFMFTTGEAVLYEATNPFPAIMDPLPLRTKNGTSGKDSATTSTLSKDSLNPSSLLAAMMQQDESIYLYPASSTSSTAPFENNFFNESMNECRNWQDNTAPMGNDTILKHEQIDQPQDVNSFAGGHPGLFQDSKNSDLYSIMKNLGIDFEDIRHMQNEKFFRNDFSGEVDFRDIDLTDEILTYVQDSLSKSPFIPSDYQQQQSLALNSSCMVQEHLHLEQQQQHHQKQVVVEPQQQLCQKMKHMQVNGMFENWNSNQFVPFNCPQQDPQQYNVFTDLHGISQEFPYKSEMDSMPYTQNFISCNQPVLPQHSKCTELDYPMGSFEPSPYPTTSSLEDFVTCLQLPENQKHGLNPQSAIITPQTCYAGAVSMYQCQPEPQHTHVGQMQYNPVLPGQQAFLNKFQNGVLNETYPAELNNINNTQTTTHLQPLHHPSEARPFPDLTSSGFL
T1 sequence (P27540 whole entry partner): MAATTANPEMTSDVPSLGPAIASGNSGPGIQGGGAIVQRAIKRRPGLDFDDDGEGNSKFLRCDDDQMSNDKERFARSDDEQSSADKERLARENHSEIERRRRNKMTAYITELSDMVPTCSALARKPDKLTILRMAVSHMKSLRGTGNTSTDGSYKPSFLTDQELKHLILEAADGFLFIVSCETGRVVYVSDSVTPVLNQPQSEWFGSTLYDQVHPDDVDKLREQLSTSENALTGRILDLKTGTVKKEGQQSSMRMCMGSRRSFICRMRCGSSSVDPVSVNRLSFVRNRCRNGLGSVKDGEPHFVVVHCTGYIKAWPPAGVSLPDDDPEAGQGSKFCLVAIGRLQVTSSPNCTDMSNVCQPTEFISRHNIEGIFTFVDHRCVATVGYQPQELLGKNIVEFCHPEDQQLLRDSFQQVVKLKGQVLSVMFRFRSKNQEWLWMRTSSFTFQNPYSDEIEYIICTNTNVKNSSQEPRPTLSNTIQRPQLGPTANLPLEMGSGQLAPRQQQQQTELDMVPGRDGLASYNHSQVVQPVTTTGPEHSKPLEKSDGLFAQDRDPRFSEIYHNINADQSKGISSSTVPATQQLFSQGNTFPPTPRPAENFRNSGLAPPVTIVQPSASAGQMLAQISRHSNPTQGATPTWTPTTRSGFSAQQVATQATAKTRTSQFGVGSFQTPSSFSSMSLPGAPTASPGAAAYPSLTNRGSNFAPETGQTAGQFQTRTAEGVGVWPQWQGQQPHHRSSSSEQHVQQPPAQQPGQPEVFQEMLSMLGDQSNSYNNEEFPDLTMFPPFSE

Q: Which “concentration at which the bioassay response showed signs of saturation” value (“concentration … of saturation” below) [1] does the source give for `Cc1cccc2c1ccc1ccccc12` [1-MP, 1-methylphenanthrene] here?
A: 30 µM

Q: And the “AhR activation in a rat liver system” value (AhR)?
A: stronger than 9-MP

Q: Which “concentrations toxic to the yeast cells” value (YCM3 yeast cells) does the source give for `Cc1ccc2c(ccc3ccccc32)c1` [2-MP, 2-methylphenanthrene] here?
A: above 50 µM

Q: And the “AhR activation in a rat liver system” value (AhR)?
A: stronger than 9-MP

Q: Which “signal in the bioassay relative to that produced by phenanthrene and the monomethylated derivatives” value [1] does the source give for `Cc1ccc2ccc3ccc(C)cc3c2c1` [3,6-DMP, 3,6-dimethylphenanthrene] here?
A: approximately 50%

Q: What does the source list for `Cc1ccc2ccc3ccccc3c2c1` [3-MP, 3-methylphenanthrene]?
A: concentrations toxic to the yeast cells (YCM3 yeast cells): above 50 µM; AhR activation in a rat liver system (AhR): stronger than 9-MP

Q: With `Cc1cccc2ccc3ccccc3c12` [4-MP, 4-methylphenanthrene] as the molecule, how does the “concentrations toxic to the yeast cells” value (YCM3 yeast cells) read?
A: above 50 µM

Q: With `Cc1cc2ccccc2c2ccccc12` [9-MP, 9-methylphenanthrene] as the molecule, how does the “concentration … of saturation” value [1] read?
A: 100 µM

Q: What about the “toxicity to the yeast cells” value (YCM3 yeast cells) of the same molecule?
A: less toxic to the yeast cells

Q: For `c1ccc2c(c1)ccc1ccccc12` [Phenanthrene, phenanthrene, reference compound], which “concentration … of saturation” value [1] is on record?
A: 100 µM

Q: And the “toxicity to the yeast cells” value (YCM3 yeast cells)?
A: less toxic to the yeast cells

Q: For `c1ccc2c(c1)cc1ccc3cccc4ccc2c1c34` [benzo[a]pyrene], which “activity in this yeast bioassay” value [2] is on record?
A: very potent activator

Q: Which “AhR agonism” value ([2]; positive control) does the source give for `O=c1cc(-c2ccccc2)oc2ccc3ccccc3c12` [β-NF, β-naphthoflavone] here?
A: strong agonist
